Experimental findings from PubChem BioAssay are described below.

Experiment [1] can be described thus: inhibitors of TNFa-induced NFkB p65 translocation, primary screen, imaging, HUVEC, MLSMR starter and 10KST1 sets (AID 438;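 active = inhibition above 20% together with a positive visual image hit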;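 also: compound added about 3h40 before a 20 min TNFalpha stimulation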;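 as to inhibition: signal is the nuclear over cytoplasmic p65 intensity ratio per well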). To be noted: HUVEC TNFa-induced p65 nuclear translocation; cell count: measured here: nuclei count (cytotoxicity indicator), at 2.08 µM; inhibition: at 2 µM, stronger effect = higher value, 0% TNFa-plus-vehicle, 100% no-TNFa wells.
Experiment [2] in a line: endothelial E-selectin expression blockers – imaging, HUVEC, immunofluorescence, MLSMR starter and 10KST1 sets, primary screen (AID 487;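 active = visually confirmed hit in the image check and inhibition above 20%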;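 as to inhibition: signal is fraction of cell area covered by stained E-selectin grains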;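 as to nuclei count: 100% = median nuclei count of all wells on the same plate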). Conditions: HUVEC TNFalpha-induced E-selectin immunofluorescence imaging, at 2 µM; inhibition: stronger effect = higher value; nuclei count: measured here: cell number, toxicity.
The nature of experiment [3]: Primary imaging screen for DUSP6 inhibitors that restore phospho-Erk in transfected HeLa cells, chemical complementation (AID 609;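 active = compounds giving at least 50% inhibition in the cell-based MKP-3 phosphatase rescue imaging test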;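 as to inhibition: phospho-Erk level distribution per well compared with pooled transfected vehicle control wells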). To be noted: HeLa MKP-3 transfected, phospho-Erk imaging KS statistic, at 10 µM, cells stimulated with TPA for 15 min.
The target in experiment [4] is Dual specificity protein phosphatase 6 (Homo sapiens) (UniProt Q16828). The experiment is described as above. Conditions: HeLa MKP-3 transfected, phospho-Erk imaging KS statistic; at 10 µM; stronger effect = higher value; cells stimulated with TPA for 15 min.
Experiment [5] addresses Voltage-gated potassium channel subunit beta-2 (Rattus norvegicus) (UniProt P62483). Put plainly: inhibitors of rat Kvbeta2 reductase activity – biochemical, NADPH fluorescence, primary screen (AID 622;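 active = fluorescence slope higher than the sample average by over 3 SD, cut at about -0.22 in these data, passing the limit was not always enough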;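 also: slope of raw intensity against log time taken from 70 to 1610 s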). Conditions: recombinant KvBeta, 4-cyanobenzaldehyde reduction, at 10 µM, stronger effect = higher value.
Experiment [6] has the same target. The experiment is described as follows: enhancers of rat Kvbeta2 NADPH turnover – biochemical, NADPH fluorescence, primary screen (AID 623).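 Also: fluorescence intensity change per second fitted from 20 to 320 s.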 To be noted: Recombinant KvBeta, NADPH fluorescence decrease slope, 10 min; at 10 µM; stronger effect = lower value.
The target of experiment [7] is Alpha-2C adrenergic receptor (Homo sapiens) (UniProt P18825). The experiment is described as follows: compounds altering alpha2C-coupled GIRK flux – cell-based, HEK293 alpha2C/GIRK1/2, thallium flux, primary screen (AID 624;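 active = fluorescence slope after compound addition differing from the mean of all screened samples at 99.7% confidence, in either direction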;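 also: slope of fluorescence ratio to pre-addition baseline per second over 15 to 24 s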). Conditions: thallium flux BTC fluorescence, at 10 µM, actives lie on both sides.
The nature of experiment [8]: inhibitors of larval lipid processing in zebrafish, primary screen, whole organism, PED6 fluorescence, gall bladder and intestine (AID 686;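 active = a full or partial loss of lipid-probe fluorescence in the fish gall bladder, intestine or both, judged by eye; inactive = no fluorescence loss, or compound toxic to the fish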;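 also: larvae 5 to 7 days old with five fish per well; signal comes from phospholipase A2 cleavage of quenched PED6 carried via bile; overnight exposure to compound and PED6 before scoring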). To be noted: Zebrafish larvae PED6 lipid processing, fluorescence scoring; screened at 20 µM (by protocol). In outline:
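Test system – live zebrafish larvae aged 5-7 days, whole organism · Buffer or medium – E3 fish medium · Reagent – quenched phospholipase substrate PED6, 100 nM final, ingested by larvae · Doses – 20 µM single dose · Incubation – overnight compound and PED6 incubation · Technique – visual fluorescence microscopy scoring of gall bladder, gut · Read-out basis – visual per-well fluorescence inhibition score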

Experiment [9] can be described thus: loss of swimming-algae plug formation – whole organism, Chlamydomonas reinhardtii, WT vs cilia-less mutant, absorbance, 96-well, primary screen (AID 463189;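 active = inhibition at or above 50% relative to wild type and mutant plate controls; inactive = inhibition below 50%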;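 also: 0% = wild type cc124 cells in DMSO and 100% = ciliumless bld1 mutant cells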). To be noted: Chlamydomonas reinhardtii gravitaxis, OD600 absorbance, 2 days; at 10 µM; stronger effect = higher value.
[10] abbreviates: measured here: cell density z-score.
Setting [11] is: measured here: nuclear c-Myc green intensity z-score.
The mark [12] stands for this setting: measured here: nuclear pErk red intensity z-score, stronger effect = higher value.

Active and inactive are the calls of the source.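 The calls were made as follows, unless noted: active = NADPH fluorescence slope more negative than the mean of all samples by about 3 SD, 99.7% confidence; inactive = the rest.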

Sequence of Voltage-gated potassium channel subunit beta-2 (Rattus norvegicus) (P62483 whole entry, looked up): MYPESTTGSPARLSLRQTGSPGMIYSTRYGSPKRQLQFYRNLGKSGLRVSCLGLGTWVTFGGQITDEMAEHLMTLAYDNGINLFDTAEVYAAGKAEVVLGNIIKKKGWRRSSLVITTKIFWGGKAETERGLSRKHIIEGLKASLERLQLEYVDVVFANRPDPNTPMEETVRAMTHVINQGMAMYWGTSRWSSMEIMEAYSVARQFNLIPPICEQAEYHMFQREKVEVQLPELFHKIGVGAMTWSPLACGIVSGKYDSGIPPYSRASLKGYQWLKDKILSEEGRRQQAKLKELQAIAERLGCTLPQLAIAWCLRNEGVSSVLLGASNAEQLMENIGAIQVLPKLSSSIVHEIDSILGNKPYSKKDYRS
Sequence of Alpha-2C adrenergic receptor (Homo sapiens) (P18825 whole entry, looked up): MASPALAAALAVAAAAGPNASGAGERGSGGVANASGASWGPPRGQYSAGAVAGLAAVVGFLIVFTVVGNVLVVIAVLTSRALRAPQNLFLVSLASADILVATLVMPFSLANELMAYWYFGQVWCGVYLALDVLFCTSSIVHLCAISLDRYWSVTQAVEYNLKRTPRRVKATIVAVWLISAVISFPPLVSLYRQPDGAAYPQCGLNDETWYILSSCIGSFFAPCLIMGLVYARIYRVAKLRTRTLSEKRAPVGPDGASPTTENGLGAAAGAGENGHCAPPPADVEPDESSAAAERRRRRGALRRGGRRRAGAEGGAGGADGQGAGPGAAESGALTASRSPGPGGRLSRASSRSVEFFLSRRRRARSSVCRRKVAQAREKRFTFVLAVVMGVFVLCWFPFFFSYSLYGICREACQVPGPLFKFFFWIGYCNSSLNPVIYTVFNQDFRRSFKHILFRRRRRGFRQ
Sequence of Dual specificity protein phosphatase 6 (Homo sapiens) (Q16828 whole entry, looked up): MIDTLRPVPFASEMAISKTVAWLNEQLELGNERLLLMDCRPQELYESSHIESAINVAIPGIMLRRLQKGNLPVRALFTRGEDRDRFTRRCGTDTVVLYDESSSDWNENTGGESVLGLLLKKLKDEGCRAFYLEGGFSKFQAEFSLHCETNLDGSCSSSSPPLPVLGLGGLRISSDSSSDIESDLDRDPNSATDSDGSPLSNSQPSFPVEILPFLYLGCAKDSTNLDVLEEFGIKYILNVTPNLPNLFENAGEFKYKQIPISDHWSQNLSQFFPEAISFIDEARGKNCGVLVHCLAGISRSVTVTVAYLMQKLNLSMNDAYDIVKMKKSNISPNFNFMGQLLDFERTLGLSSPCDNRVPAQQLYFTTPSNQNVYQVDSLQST

For the compound `Cc1ccc2[nH]c3c(N4CCCCCC4)ncnc3c2c1`, the cell count in experiment [1] was 377. Also, the inhibition in experiment [1] was -11.4% (inactive); in [2], -85.7% (inactive); in [4] it was -3.5% (inactive); in [9], -9.6% (inactive). This compound registered a nuclei count in experiment [2] of 159%. The z-score in experiment [3] (setting [10]) is 1.13; in experiment [3] (setting [11]) it was -0.284; in experiment [3] (setting [12]), -0.123. Moreover, the fluorescence slope in experiment [5] was -0.44 (inactive). Besides, in [6], the NADPH fluorescence slope is -0.000151 (inactive). Further, the slope in experiment [7] is 0.00355 (inactive). Besides, the result in [8] was inactive.
On to `CCOC(=O)CSc1nc(C)c(C(C)=O)cc1C#N`, for which the cell count in experiment [1] was 623. For the same compound, the inhibition was -18.6% (inactive) in [1], -0.7% (inactive) in experiment [2], -0.624% (inactive) in experiment [4] and 43.9% (inactive) in [9]. In addition, the nuclei count in experiment [2] was 147%. For the same compound, the values for the z-score in experiment [3] (setting [10]), in [3] (setting [11]) and in experiment [3] (setting [12]) were -0.31, -1.06 and -1.5, respectively. In addition, in experiment [5], the fluorescence slope is -0.403 (inactive). Further, in experiment [6], the NADPH fluorescence slope is -1.7e-05 (inactive). Further, the slope in [7] is 0.00581 (inactive). The outcome in experiment [8] was inactive.
With `CN1CCN(CCCCOc2ccc(F)cc2)CC1`, the cell count in experiment [1] amounted to 488. The inhibition in experiment [1] was -6.3% (inactive); in experiment [2], -39.9% (inactive); in experiment [4] it was 7.48% (inactive); in experiment [9] it was 30.4% (inactive). Besides, the nuclei count in experiment [2] was 114%. Also, the z-score in experiment [3] (setting [10]) was 1.94; in experiment [3] (setting [11]), -1.66; in experiment [3] (setting [12]), 1.15. The fluorescence slope in [5] was -0.483 (inactive). In [6], the NADPH fluorescence slope is -0.00016 (inactive). For the same compound, in experiment [7], the slope is 0.00459 (inactive). The compound was classed as inactive in experiment [8].
For the compound `CC(C)Cc1[nH]c(=O)c(C#N)c2c1CCCC2`, the cell count in [1] was 623. The inhibition is 1.3% (inactive) in experiment [1], 2.8% (inactive) in experiment [2], 5.65% (inactive) in experiment [4] and 16.6% (inactive) in experiment [9]. The compound also registered a nuclei count in experiment [2] of 155%. Besides, the figures for the z-score in experiment [3] (setting [10]), in experiment [3] (setting [11]) and in [3] (setting [12]) were -1.11, 0.566 and 0.412, respectively. Further, the fluorescence slope in experiment [5] was -0.318 (inactive). Also, in experiment [6], the NADPH fluorescence slope was -9.4e-06 (inactive). In addition, in experiment [7], the slope was 0.00948 (inactive). Further, the compound was classed as inactive in [8].
Take `Fc1cnc(N2CCOCC2)nc1NCc1ccccc1`: in [1], the cell count came out at 649. In addition, the inhibition in experiment [1] is -2.3% (inactive); in [2], 32.4% (inactive); in experiment [4], 6.51% (inactive); in experiment [9] it was 0.319% (inactive). In addition, in [2], the nuclei count came out at 156%. In addition, the figures for the z-score in experiment [3] (setting [10]), in experiment [3] (setting [11]) and in [3] (setting [12]) were -0.315, 0.582 and 0.114, respectively. The fluorescence slope in [5] is -0.388 (inactive). In experiment [6], the NADPH fluorescence slope is -5.9e-05 (inactive). Besides, the slope in experiment [7] is 0.00592 (inactive). Further, in experiment [8], the compound was called inactive.
`C=CCn1c(=S)[nH]c2nc3c(cc2c1=O)CCCC3`: in [1], the cell count amounted to 546. For the same compound, the inhibition in experiment [1] was -1% (inactive); in [2], -44.7% (inactive); in experiment [4] it was -7.28% (inactive); in experiment [9], -0.142% (inactive). Further, the nuclei count in experiment [2] was found to be 112%. For the same compound, the z-score in experiment [3] (setting [10]) is -0.436; in experiment [3] (setting [11]), 2.14; in experiment [3] (setting [12]), 0.929. Also, the fluorescence slope in [5] was -0.428 (inactive). Moreover, the NADPH fluorescence slope in [6] is 4.7e-06 (inactive). The slope in experiment [7] was 0.0129 (inactive). In addition, the compound was classed as inactive in experiment [8].
Turning to `CCCCCCc1cc2cc(C(=O)NC)c(=N)oc2cc1O`, in experiment [1], the cell count was found to be 346. Moreover, the inhibition in experiment [1] is -2% (inactive); in [2], -68.8% (inactive); in experiment [4], 13.2% (inactive); in [9] it was -9.65% (inactive). Further, the nuclei count in experiment [2] turned out to be 90.1%. Also, the values for the z-score in [3] (setting [10]), in experiment [3] (setting [11]) and in [3] (setting [12]) were -0.814, 2.52 and -2.41, respectively. Moreover, the fluorescence slope in experiment [5] was -0.446 (inactive). Besides, the NADPH fluorescence slope in experiment [6] is -6.7e-05 (inactive). For the same compound, the slope in experiment [7] is 0 (inactive). Moreover, the result in experiment [8] was inactive.

By inhibition is commonly meant the drop in the measured response relative to a control, in per cent.
